DNMT1 inh: DNMT1 (human) enzyme inhibition | DNMT1 molecular beacon, Hinp1I cleavage, fluorescence | inhibition (reported as % activation of signal), % at 10 µM | 360,000 compounds, 0.83% hits; in the data active means inhibition above about 50%
Scp-1 inhibitor: Scp-1 (human) phosphatase inhibition; Q9GZU7; Recombinant Scp1, phosphopeptide, malachite green phosphate absorbance; inhibition, % at 20 µM; 340,000 compounds, 0.88% hits; AID 493091;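 active means inhibition above about 50% at 20 µM, limit read from the data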;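 further: plate controls were DMSO wells with enzyme for no effect and wells lacking enzyme for full effect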
Target sequence (Q9GZU7 76-261 limits assumed): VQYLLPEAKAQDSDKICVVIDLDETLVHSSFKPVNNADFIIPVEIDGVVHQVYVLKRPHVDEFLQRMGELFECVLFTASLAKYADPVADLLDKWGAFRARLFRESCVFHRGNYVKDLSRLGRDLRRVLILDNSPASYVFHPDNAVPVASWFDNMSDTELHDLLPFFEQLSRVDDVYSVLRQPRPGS
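Times: enzyme reaction 45 min at room temperature, colour 5 min, stabilisation 30 min. Material: SCP-1 catalytic fragment, aa 76-261. Medium: Acidic Tris acetate buffer with magnesium and detergent. Signal: colorimetric free-phosphate detection, absorbance 630 nm. Read-out basis: % inhibition of SCP-1 phosphate liberation. Reagent: Phosphorylated 17-residue peptide substrate.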
STEP inh: inhibitors of human striatal-enriched phosphatase STEP. P54829. 360,000 compounds, 0.25% hits. inhibition, % at 20 µM. recombinant STEP, OMFP fluorogenic substrate, fluorescence;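 active means inhibition at 20 µM, scaled per plate between control wells, above about 37%, limit read from the data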;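 further: 0% = DMSO with enzyme and substrate and 100% = substrate only without enzyme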
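Test system: STEP tyrosine phosphatase / Reagent: OMFP at 25 µM / Doses: 20 µM, 1% DMSO / Read-out: percent inhibition scaled to no-enzyme and uninhibited-enzyme controls, plate-pattern corrected / Detection: FITC-channel fluorescence of OMFP product / Medium: Bis-Tris buffer pH 6.0, 2.5 mM DTT, 0.005% Tween 20 / Schedule: 20 min at room temperature, dark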
UBC9 SUMO inh: SUMOylation inhibition. P63279. HTRF SUMOylation assay, SAE1/SAE2 + UBC9, in vitro. inhibition, % at 35 µM. 290,000 compounds, 0.36% hits. AID 2006; in the data active means inhibition above about 50%, passing the limit was not always enough
Target sequence (P63279 whole entry, looked up): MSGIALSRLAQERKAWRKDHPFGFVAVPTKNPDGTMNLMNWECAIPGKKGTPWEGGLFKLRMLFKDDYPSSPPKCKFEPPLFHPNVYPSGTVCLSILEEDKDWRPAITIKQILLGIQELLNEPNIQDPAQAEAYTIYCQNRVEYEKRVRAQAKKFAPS
LMPTP block: LMPTP (human) inhibition | recombinant LMPTP-A, OMFP fluorogenic substrate, fluorescence intensity | P24666 | 360,000 compounds, 0.22% hits | inhibition, % at 20 µM;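 active means compounds that cut the enzyme signal by at least half of the control window in the single-dose screen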;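 further: plate controls were DMSO wells with enzyme plus substrate for no effect and substrate without enzyme for full effect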
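Test system – LMPTP-A phosphatase enzyme · Quantity – 0.625 nM LMPTP-A final · Reagent – OMFP substrate, 400 µM final · Dosing – one test concentration per compound, 20 µM, with 3% DMSO overall · Timing – 50 min enzyme reaction at room temperature, protected from light · Detection – fluorescence intensity · Controls – substrate-only low control, DMSO enzyme-plus-substrate high control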
SUMO1-SIM PPI: modulators of human SUMO1-mediated protein-protein interactions. AID 602429. 360,000 compounds, 0.33% hits. SUMO1 binding to a labelled peptide, TR-FRET, 1 h. P63165. inhibition, % at 20 µM; in the data active means inhibition above about 37%
Target sequence (P63165 whole entry, looked up): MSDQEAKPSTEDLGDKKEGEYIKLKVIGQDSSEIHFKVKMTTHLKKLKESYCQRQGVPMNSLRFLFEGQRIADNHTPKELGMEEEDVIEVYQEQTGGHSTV
DNMT1 inh conf: confirmation of human DNMT1 inhibitors. AID 602385. DNMT1 molecular beacon HinP1I cleavage, fluorescence. inhibition, % at 10 µM. 2,300 compounds, 8% hits. shares compounds with DNMT1 inh;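 active means average inhibition of at least 30% in the single-concentration confirmation test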
Beacon interf: shows spectral interference in the DNMT1 beacon assay; shares compounds with DNMT1 inh; DNMT1 molecular beacon spectral interference counterscreen, fluorescence 485/520; activation (fluorescence interference), % at 10 µM; 2,300 compounds, 1% hits; AID 602387;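 active means activation of at least 30% at 10 µM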;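 further: DNMT1 catalytic domain with a HinP1I cleavage step and a FAM/dabcyl DNA beacon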
Starred values were filed as active, the others as inactive; · = no result given. A selection: hits, their analogues and other compounds. The true share with any hit is near 1.9%.

SMILES	DNMT1 inh	Scp-1 inhibitor	STEP inh	UBC9 SUMO inh	LMPTP block	SUMO1-SIM PPI	DNMT1 inh conf	Beacon interf
CC1CCCCC1NC(=O)CN1C(=O)c2ccccc2S1(=O)=O (stereo not drawn)	1	-2	-1	10	-2	0	·	·
Clc1cccc(Cl)c1Cn1cnc2c(NCc3ccco3)ncnc21	-2	2	0	3	4	-3	·	·
CC(C)NC(=S)NN(c1ccccc1)c1ccccc1	108*	8	1	10	0	4	1	-1
CCn1cc(C(=O)O)c(=O)c2cnc(N3CCN(C(=S)NC(=O)c4ccccc4Cl)CC3)nc21	·	-7	·	12	·	·	·	·
Nc1nc(Nc2ccccc2)sc1C(=O)c1ccccc1	-8	5	2	-4	3	-24	·	·
COC(=O)c1ccc(-c2nc(O)c(C)s2)cc1	0	-6	10	0	1	-7	·	·
O=C(/C=C/c1ccco1)NC(=S)Nc1cc(-c2nc3ccccc3s2)ccc1Cl	98*	-2	-2	·	5	25	2	-4
Cc1cccc(NC(=S)NC2CC3CCCC(C2)N3Cc2cccs2)c1 (stereo not drawn)	84*	1	5	-5	-2	2	3	1
Cn1c(-c2ccccc2)c[n+]2c1-c1ccccc1C2	2	-8	-1	1	-1	0	·	·
CN(CC(=O)Nc1ccccc1C(=O)NC1CC1)Cc1ccco1	0	-3	-3	·	-1	4	·	·
Cc1cccc(Nc2nnc(SCC(=O)NC(=O)Nc3ccc4c(c3)OCCO4)s2)c1	50*	-5	1	8	-1	0	-1	2
O=C(N=Nc1c(O)n(Cc2ccccc2)c2ccccc12)c1cc2ccccc2cc1O	82*	37	3	·	12	-6	2	-8
CCCCCOC(=O)Cn1c(=O)oc2ccc(C)cc21	73*	-6	-2	8	-1	-2	1	8
O=C(N/N=C/c1ccc(Br)cc1)c1ccc(NC(=O)c2ccccc2)cc1	74*	16	9	·	21	11	-1	-6
O=C(N=Nc1c(O)n(Cc2ccccc2)c2ccccc12)c1ccc(O)cc1	-5	-14	1	-1	0	-10	·	·
CC(/C=N/n1c(-c2ccncc2)n[nH]c1=S)=C\c1ccco1	83*	10	8	22	10	20	2	3
S=c1[nH]c2ccccc2n2c(=S)[nH]nc12	1	3	0	-14	-20	-7	·	·
COc1cc(-c2ccc(N3C(c4ccsc4)=Cc4ccc(F)cc4C3c3c[nH]c4ccc(C#N)cc34)cc2)cc(OC)c1OC (stereo not drawn)	·	·	·	·	2	-2	·	·
CC1(C(=O)Nc2ccc3nc[nH]c3c2)CCN1C(=O)C1(c2ccccc2)CC1 (stereo not drawn)	101*	·	-3	·	1	0	4	3
CN(/N=C/c1c[nH]c2ccccc12)c1cnn(-c2ccc(F)c(Cl)c2)c(=O)c1Cl	111*	3	-3	26	1	-1	3	8
CCOC(=O)c1ccc(N2C(=O)c3n[nH]c(C)c3C2c2ccc(OC)cc2)cc1 (stereo not drawn)	-1	-6	0	-4	1	-1	·	·
Cc1n[nH]c(=O)nc1N/N=C/c1ccc(O)c([N+](=O)[O-])c1	73*	7	2	-11	-10	-19	0	1
CC(=O)NC(c1cccc(F)c1)c1nc(-c2cc(F)cc(Cl)c2)cs1 (stereo not drawn)	59*	·	0	·	30	-1	5	7
Cc1nc(CC(=O)c2ccc(O)c(C)c2O)cs1	3	-2	-4	13	1	1	·	·
O=C(O)C1CC2C3CC(C(=O)O)C(C3)C2C1 (stereo not drawn)	75*	0	-3	·	-1	-2	3	2
Cc1ccc(CSc2nnc(SCC(=O)N/N=C/c3c[nH]c4ccccc34)s2)cc1	62*	42	12	·	32	19	14	-2
O=C(c1ccc(Cl)cc1Cl)N1CCC(c2nc3c(nnn3Cc3ccco3)c(=O)[nH]2)CC1	-1	3	2	-12	2	4	·	·
O=C(CCc1nc2ccccc2c(=O)[nH]1)Nc1nnc(SCc2ccc(F)cc2)s1	64*	-1	1	·	5	7	2	77*
O=c1/c(=C\c2cccnc2)sc2nc3ccccc3n12	14	-8	24	19	-1	3	·	·
O=C(O)/C=C/c1ccc([N+](=O)[O-])o1	75*	58*	31	7	11	-1	5	2

Compound activity: PubChem, Sanford-Burnham Center for Chemical Genomics
